From ChEMBL document CHEMBL1153067, “Synthesis and optimization of 2-pyridin-3-yl-benzo[d][1,3]oxazin-4-one based inhibitors of human neutrophil elastase” (Bioorg Med Chem Lett, 2009) come the findings set out here.

For orientation: half-life means the time needed for the level to fall by half in the phase considered. Low values mean fast loss, high ones slow loss.

Series [1] is described as follows: Stability in heparin treated rat plasma at 2 uM at 37 degC by electrospray ionization mass spectrometry. The class given is ADME, cell-free. An outline of the steps: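 Compounds at […] incubated at 37 °C in heparinized rat plasma. Plasma proteins precipitated with acetonitrile, then compound quantified by ESI-MS against an internal standard. t1/2 derived from a first-order rate constant fitted to concentration versus time.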

A short description of series [2]: Chemical stability in 200 mM sodium borate buffer at pH 9.2. It is filed as physicochemical. In outline:
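Alkaline hydrolysis followed by loss of the intact benzoxazinone ring absorbance maximum (340 nm 10 nm) in 200 mM sodium borate, pH 9.2, with 1% DMSO.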

Turning to `CCc1cc(OC)cc2nc(-c3cccnc3N3CCN(C4CCCC4)CC3)oc(=O)c12`, the half-life at 2 µM in series [1] is 1.5 h. Turning to `CCc1cc(OC)cc2nc(-c3cccnc3N3CCN(CC(C)C)CC3)oc(=O)c12`, the half-life at 2 µM in series [1] is 0.8 h. With `CCc1cc(OC)cc2nc(-c3cccnc3N3CCN(C)CC3)oc(=O)c12`, the half-life at 2 µM in series [1] stood at 1.4 h. In series [2], this molecule displayed a half-life of 4 h. Regarding `CCc1cc(OC)cc2nc(-c3cccnc3N3CCN(CCN(C)C)CC3)oc(=O)c12`, the half-life at 2 µM in series [1] stood at 0.13 h.

Regarding `CCc1cc(OC)cc2nc(-c3cccnc3N3CCN(CCO)CC3)oc(=O)c12`, the half-life at 2 µM in series [1] was determined as 0.283 h. Compared with the last molecule, the half-life at 2 µM is about 2.2-fold higher.

`CCc1cccc2nc(-c3cccnc3N3CCN(C)CC3)oc(=O)c12` had a half-life in series [2] of 1.08 h. `CCc1cc(OC)cc2nc(-c3cccnc3N3CCC(C(=O)O)CC3)oc(=O)c12` displayed a half-life at 2 µM in series [1] of 1.35 h. For the same molecule, the half-life in series [2] stood at 16.7 h. `CCc1cc(OC)cc2nc(-c3cccnc3N3CCN(CCN4CCOCC4)CC3)oc(=O)c12`: the half-life at 2 µM in series [1] was determined as 0.317 h. For `CCc1cc(N(C)C)cc2nc(-c3cccnc3N3CCN(C)CC3)oc(=O)c12`, the half-life in series [2] is 122 h.

`CCc1cc(N(C)C)cc2nc(-c3cccnc3N3CCN(C4CCN(C)CC4)CC3)oc(=O)c12`: the half-life in series [2] was found to be 115 h. The half-life values of the last two molecules are within 1.5-fold of each other. In turn, `CCc1cc(OC)cc2nc(-c3cccnc3N3CCN(CCC#N)CC3)oc(=O)c12` returned a half-life at 2 µM in series [1] of 0.183 h. As to `CCc1cc(OC)cc2nc(-c3cccnc3N3CCN(C4CCN(C)CC4)CC3)oc(=O)c12`, in series [2], the half-life was found to be 23.3 h. Turning to `CCc1cc(OC)cc2nc(-c3cccnc3N3CCN(CC(=O)O)CC3)oc(=O)c12`, the half-life at 2 µM in series [1] was found to be 4.5 h. On to `CCc1cc(OC)cc2nc(-c3cccnc3N3CCC[C@@H](C(=O)O)C3)oc(=O)c12`, for which the half-life at 2 µM in series [1] was 2.5 h. With `CCc1cc(OC)cc2nc(-c3cccnc3N3CCC[C@H](C(=O)O)C3)oc(=O)c12`, the half-life at 2 µM in series [1] was 2.33 h. On to `CCc1cc(OC)cc2nc(-c3cccnc3N3CCN(CC4CC4)CC3)oc(=O)c12`, for which the half-life at 2 µM in series [1] amounted to 1.15 h.

`CCc1cc(OC)cc2nc(-c3cccnc3N3CCN(CCOC)CC3)oc(=O)c12` registered a half-life at 2 µM in series [1] of 0.867 h. The same measure, in the same setting: the same measure for `CCCCN1CCN(c2ncccc2-c2nc3cc(OC)cc(CC)c3c(=O)o2)CC1`: 0.85 h.

With `CCc1cccc2nc(-c3cccnc3N3CCN(C4CCN(C)CC4)CC3)oc(=O)c12`, the half-life in series [2] amounted to 0.933 h. The same measure, in the same setting: the same measure for `CCc1cccc2nc(-c3cccnc3N3CCC(C(=O)O)CC3)oc(=O)c12`: 1.48 h.
